The results in this text go back to ChEMBL document CHEMBL1134513, “Synthesis and activities of pyoverdin-quinolone adducts: a prospective approach to a specific Therapy against Pseudomonas aeruginosa” (2001).

Values after ≈ are worked out from the molar mass of the structure shown.

Experiment [1] is described as follows: Minimum effective dose required for the inhibition of Escherichia coli gyrase.
Experiment [2] concerns Pseudomonas aeruginosa. Kind of experiment: Minimum inhibitory concentration against Pseudomonas aeruginosa IAI, measured in Muller-Hinton (MH) solid media. Format: functional.
Experiment [3] concerns Pseudomonas aeruginosa. Description: Minimum inhibitory concentration against Pseudomonas aeruginosa IAI measured in succinate (SC) liquid media. Format: functional.
Experiment [4] deals with Pseudomonas aeruginosa. Kind of experiment: Minimum inhibitory concentration against Pseudomonas aeruginosa IAI measured in succinate (SC) solid media. Type of experiment: functional.
Experiment [5] has as its system Pseudomonas aeruginosa. Description: Minimum inhibitory concentration against Pseudomonas aeruginosa K690, measured in succinate (SC) solid media. Format: functional.
Experiment [6] relates to Pseudomonas aeruginosa. Description: Minimum inhibitory concentration against Pseudomonas aeruginosa ATCC 15692 measured in Muller-Hinton (MH) liquid media. Format: functional. The method, boiled down: (§1)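 Broth microdilution in Müller-Hinton medium, highest final concentration generally 64 µg/mL, final inoculum 10^6 cells/mL, 18 h at 37 °C. […] Adducts expressed as µg/mL quinolone equivalents.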

Experiment [7] relates to Pseudomonas aeruginosa. Kind of experiment: Minimum inhibitory concentration against Pseudomonas aeruginosa ATCC 15692 measured in Muller-Hinton (MH) solid media. Type of experiment: functional.
Experiment [8] has as its system Pseudomonas aeruginosa. Kind of experiment: Minimum inhibitory concentration against Pseudomonas aeruginosa ATCC 15692 measured in succinate (SC) liquid media. Format: functional.
The test system of experiment [9] is Pseudomonas aeruginosa. Description: Minimum inhibitory concentration against Pseudomonas aeruginosa ATCC 27853 measured in Muller-Hinton (MH) liquid media. Type of experiment: functional.
The subject of experiment [10] is Pseudomonas aeruginosa. Kind of experiment: Minimum inhibitory concentration against Pseudomonas aeruginosa ATCC 27853 measured in Muller-Hinton (MH) solid media. Format: functional.
Experiment [11] has as its system Pseudomonas aeruginosa. Kind of experiment: Minimum inhibitory concentration against Pseudomonas aeruginosa ATCC 27853 measured in succinate (SC) liquid media. Type of experiment: functional.
Experiment [12] relates to Pseudomonas aeruginosa. Kind of experiment: Minimum inhibitory concentration against Pseudomonas aeruginosa ATCC 27853 measured in succinate (SC) solid media. Type of experiment: functional.
The subject of experiment [13] is Pseudomonas aeruginosa. Description: Minimum inhibitory concentration against Pseudomonas aeruginosa K690, measured in Muller-Hinton (MH) solid media. Format: functional.
Experiment [14] deals with Pseudomonas aeruginosa. Kind of experiment: Minimum inhibitory concentration against Pseudomonas aeruginosa IAI, measured in Muller-Hinton (MH) liquid media. Type of experiment: functional. The method, boiled down:
as §1

Experiment [15] relates to Pseudomonas aeruginosa. Kind of experiment: Minimum inhibitory concentration against Pseudomonas aeruginosa ATCC 15692 measured in succinate (SC) solid media. Format: functional.

Regarding `C[C@H](O)[C@@H]1NC(=O)[C@H](CCCN(O)C=O)NC(=O)[C@@H](NC(=O)[C@](C)(CCCN(O)C=O)NC(=O)[C@@H](CO)NC(=O)[C@H](CCCN=C(N)N)NC(=O)[C@@H](CO)NC(=O)[C@@H]2CCNc3c(NC(=O)CCC(=O)NCCNC(=O)CCC(=O)OCOC(=O)N4CCN(c5cc6nc7c(cc6cc5F)c(=O)c(C(=O)O)cn7C)CC4)cc4cc(O)c(O)cc4[n+]32)CCCCNC(=O)[C@@H]([C@H](C)O)NC1=O`, the MED in [1] was 25 µg/mL.

In experiment [1], `CCn1cc(C(=O)O)c(=O)c2cc(F)c(N3CCN(C(=O)CCC(=O)NCCNC(=O)CCC(=O)Nc4cc5cc(O)c(O)cc5[n+]5c4NCC[C@H]5C(=O)N[C@@H](CO)C(=O)N[C@@H](CCCN=C(N)N)C(=O)N[C@H](CO)C(=O)N[C@@](C)(CCCN(O)C=O)C(=O)N[C@H]4CCCCNC(=O)[C@@H]([C@H](C)O)NC(=O)[C@H]([C@H](C)O)NC(=O)[C@H](CCCN(O)C=O)NC4=O)CC3)cc21` returned an MED of 50 µg/mL.

Turning to `CCn1cc(C(=O)O)c(=O)c2cc(F)c(N3CCN(C(=O)OCOC(=O)CCC(=O)NCCNC(=O)CCC(=O)Nc4cc5cc(O)c(O)cc5[n+]5c4NCC[C@H]5C(=O)N[C@@H](CO)C(=O)N[C@@H](CCCN=C(N)N)C(=O)N[C@H](CO)C(=O)N[C@@](C)(CCCN(O)C=O)C(=O)N[C@H]4CCCCNC(=O)[C@@H]([C@H](C)O)NC(=O)[C@H]([C@H](C)O)NC(=O)[C@H](CCCN(O)C=O)NC4=O)CC3)cc21`, the MED in [1] was determined as 50 µg/mL.

One may read the MIC as the least concentration at which growth counts as inhibited. Low values mean a more susceptible organism, high ones a less susceptible organism. Turning to `CCn1cc(C(=O)O)c(=O)c2cc(F)c(N3CCNCC3)cc21` [NORFLOXACIN], the MIC against Pseudomonas aeruginosa [2] was 1 µg/mL (≈ 3.13 µM); in the experiment with Pseudomonas aeruginosa [3] it was 0.25 µg/mL (≈ 0.783 µM); with Pseudomonas aeruginosa [4] it was 0.03 µg/mL (≈ 0.0939 µM); in the experiment with Pseudomonas aeruginosa [5], 4 µg/mL (≈ 12.5 µM); with Pseudomonas aeruginosa [6], 1 µg/mL (≈ 3.13 µM); against Pseudomonas aeruginosa [7], 0.25 µg/mL (≈ 0.783 µM). The MIC with Pseudomonas aeruginosa [8] amounted to 0.25 µg/mL (≈ 0.783 µM); against Pseudomonas aeruginosa [9], 4 µg/mL (≈ 12.5 µM); against Pseudomonas aeruginosa [10], 2 µg/mL (≈ 6.26 µM); with Pseudomonas aeruginosa [11], 2 µg/mL (≈ 6.26 µM); with Pseudomonas aeruginosa [12] it was 0.25 µg/mL (≈ 0.783 µM); in the experiment on Pseudomonas aeruginosa [13] it was 8 µg/mL (≈ 25.1 µM). For the same molecule, the values for the MIC in the experiment on Pseudomonas aeruginosa [14] and against Pseudomonas aeruginosa [15] were 1 µg/mL (≈ 3.13 µM) and 0.06 µg/mL (≈ 0.188 µM), respectively.

`CCn1cc(C(=O)O)c(=O)c2cc(F)c(N3CCN(C(=O)CCC(=O)NCCNC(=O)CCC(=O)Nc4cc5cc(O)c(O)cc5[n+]5c4NCC[C@H]5C(=O)N[C@H](CO)C(=O)N[C@@H](CCCN=C(N)N)C(=O)N[C@H](CO)C(=O)N[C@@](C)(CCCN(O)C=O)C(=O)N[C@H]4CCCCNC(=O)[C@H]([C@@H](C)O)NC(=O)[C@H]([C@@H](C)O)NC(=O)[C@H](CCCN(O)C=O)NC4=O)CC3)cc21`: the MIC is 32 µg/mL in the experiment on Pseudomonas aeruginosa [2]; 4 µg/mL in the experiment with Pseudomonas aeruginosa [4]; 8 µg/mL in the experiment with Pseudomonas aeruginosa [5]; 8 µg/mL with Pseudomonas aeruginosa [7]; greater than 64 µg/mL in the experiment on Pseudomonas aeruginosa [10]; 8 µg/mL in the experiment on Pseudomonas aeruginosa [12]. Moreover, the MIC against Pseudomonas aeruginosa [13] came out at 32 µg/mL; against Pseudomonas aeruginosa [15], 2 µg/mL.

Consider `C[C@@H](O)[C@@H]1NC(=O)[C@H](CCCN(O)C=O)NC(=O)[C@@H](NC(=O)[C@](C)(CCCN(O)C=O)NC(=O)[C@@H](CO)NC(=O)[C@H](CCCN=C(N)N)NC(=O)[C@@H](CO)NC(=O)[C@@H]2CCNc3c(NC(=O)CCC(=O)NCCNC(=O)CCC(=O)OCOC(=O)N4CCN(c5cc6nc7c(cc6cc5F)c(=O)c(C(=O)O)cn7C)CC4)cc4cc(O)c(O)cc4[n+]32)CCCCNC(=O)[C@H]([C@@H](C)O)NC1=O` [BENZONAPHTHYRIDONE BPL ADDUCT], for which the MIC is 16 µg/mL in the experiment with Pseudomonas aeruginosa [2]; 2 µg/mL with Pseudomonas aeruginosa [3]; 1 µg/mL in the experiment on Pseudomonas aeruginosa [4]; 8 µg/mL in the experiment with Pseudomonas aeruginosa [5]; 4 µg/mL in the experiment on Pseudomonas aeruginosa [6]; 8 µg/mL in the experiment on Pseudomonas aeruginosa [7]. The MIC against Pseudomonas aeruginosa [8] worked out at 2 µg/mL; in the experiment with Pseudomonas aeruginosa [9] it was 32 µg/mL; in the experiment with Pseudomonas aeruginosa [10] it was 64 µg/mL; against Pseudomonas aeruginosa [11] it was 32 µg/mL; against Pseudomonas aeruginosa [12], 4 µg/mL; in the experiment on Pseudomonas aeruginosa [13], 32 µg/mL. Also, the minimal inhibitory concentration (MIC) against Pseudomonas aeruginosa [14] was 8 µg/mL; against Pseudomonas aeruginosa [15], 1 µg/mL.

Regarding `CCn1cc(C(=O)O)c(=O)c2cc(F)c(N3CCN(C(=O)OCOC(=O)CCC(=O)NCCNC(=O)CCC(=O)Nc4cc5cc(O)c(O)cc5[n+]5c4NCC[C@H]5C(=O)N[C@H](CO)C(=O)N[C@@H](CCCN=C(N)N)C(=O)N[C@H](CO)C(=O)N[C@@](C)(CCCN(O)C=O)C(=O)N[C@H]4CCCCNC(=O)[C@H]([C@@H](C)O)NC(=O)[C@H]([C@@H](C)O)NC(=O)[C@H](CCCN(O)C=O)NC4=O)CC3)cc21`, the MIC against Pseudomonas aeruginosa [2] worked out at 4 µg/mL; against Pseudomonas aeruginosa [3], 0.5 µg/mL; against Pseudomonas aeruginosa [4], 2 µg/mL; with Pseudomonas aeruginosa [5], 16 µg/mL; in the experiment with Pseudomonas aeruginosa [6] it was 2 µg/mL; against Pseudomonas aeruginosa [7] it was 2 µg/mL. In addition, the MIC with Pseudomonas aeruginosa [8] turned out to be 0.5 µg/mL; in the experiment with Pseudomonas aeruginosa [9], 16 µg/mL; in the experiment on Pseudomonas aeruginosa [10], 16 µg/mL; in the experiment with Pseudomonas aeruginosa [11], 8 µg/mL; in the experiment with Pseudomonas aeruginosa [12], 8 µg/mL; in the experiment with Pseudomonas aeruginosa [13], 16 µg/mL. Moreover, the MIC came to 4 µg/mL in the experiment with Pseudomonas aeruginosa [14] and 2 µg/mL in the experiment on Pseudomonas aeruginosa [15].

`C[C@H](O)[C@@H]1NC(=O)[C@H](CCCN(O)C=O)NC(=O)[C@@H](NC(=O)[C@](C)(CCCN(O)C=O)NC(=O)[C@@H](CO)NC(=O)[C@H](CCCN=C(N)N)NC(=O)[C@H](CO)NC(=O)[C@@H]2CCNc3c(NC(=O)CCC(=O)NCCNC(=O)CCC(=O)N4CCN(c5cc6nc7c(cc6cc5F)c(=O)c(C(=O)O)cn7C)CC4)cc4cc(O)c(O)cc4[n+]32)CCCCNC(=O)[C@@H]([C@H](C)O)NC1=O` showed an MED in [1] of 25 µg/mL.

`Cn1cc(C(=O)O)c(=O)c2cc3cc(F)c(N4CCNCC4)cc3nc21`: the minimal inhibitory concentration (MIC) was 16 µg/mL (≈ 44.9 µM) in the experiment with Pseudomonas aeruginosa [2]; 32 µg/mL (≈ 89.8 µM) in the experiment on Pseudomonas aeruginosa [3]; 16 µg/mL (≈ 44.9 µM) in the experiment on Pseudomonas aeruginosa [4]; 16 µg/mL (≈ 44.9 µM) in the experiment with Pseudomonas aeruginosa [5]; 16 µg/mL (≈ 44.9 µM) against Pseudomonas aeruginosa [6]; 8 µg/mL (≈ 22.4 µM) in the experiment on Pseudomonas aeruginosa [7]. Moreover, the MIC with Pseudomonas aeruginosa [8] is 64 µg/mL (≈ 180 µM); in the experiment with Pseudomonas aeruginosa [9], 32 µg/mL (≈ 89.8 µM); against Pseudomonas aeruginosa [10], 16 µg/mL (≈ 44.9 µM); against Pseudomonas aeruginosa [11] it was greater than 64 µg/mL; with Pseudomonas aeruginosa [12] it was 8 µg/mL (≈ 22.4 µM); against Pseudomonas aeruginosa [13], 32 µg/mL (≈ 89.8 µM). Besides, the MIC against Pseudomonas aeruginosa [14] was 16 µg/mL (≈ 44.9 µM); against Pseudomonas aeruginosa [15] it was 4 µg/mL (≈ 11.2 µM). In experiment [1], this molecule had an MED of 4 µg/mL.

Turning to `C[C@@H](O)[C@@H]1NC(=O)[C@H](CCCN(O)C=O)NC(=O)[C@@H](NC(=O)[C@](C)(CCCN(O)C=O)NC(=O)[C@@H](CO)NC(=O)[C@H](CCCN=C(N)N)NC(=O)[C@@H](CO)NC(=O)[C@@H]2CCNc3c(NC(=O)CCC(=O)NCCNC(=O)CCC(=O)N4CCN(c5cc6nc7c(cc6cc5F)c(=O)c(C(=O)O)cn7C)CC4)cc4cc(O)c(O)cc4[n+]32)CCCCNC(=O)[C@H]([C@@H](C)O)NC1=O`, the MIC in the experiment with Pseudomonas aeruginosa [2] was 32 µg/mL; in the experiment with Pseudomonas aeruginosa [4] it was 8 µg/mL; against Pseudomonas aeruginosa [5] it was 4 µg/mL; in the experiment on Pseudomonas aeruginosa [7] it was 16 µg/mL; against Pseudomonas aeruginosa [10], greater than 64 µg/mL; against Pseudomonas aeruginosa [12], 8 µg/mL. Also, the MIC against Pseudomonas aeruginosa [13] was 64 µg/mL; in the experiment on Pseudomonas aeruginosa [15], 8 µg/mL.
